Laboratory results taken from ChEMBL document CHEMBL1146690, “Design and synthesis of aminopropyl tetrahydroindole-based indolin-2-ones as selective and potent inhibitors of Src and Yes tyrosine kinase” (Bioorg Med Chem Lett, 2004).

Assays:
[1] = biological target: Proto-oncogene tyrosine-protein kinase Src (Homo sapiens, UniProt P12931); assay: Inhibitory activity against Src protein tyrosine kinase
Method in brief: (§1)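 Enzymatic kinase inhibition run by previously reported methods. Each IC50 came from at least two separate tests with deviation under 20%, and the mean is reported.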

[2] = biological target: Fibroblast growth factor receptor 1 (Homo sapiens, UniProt P11362); assay: Inhibitory activity against Fibroblast growth factor receptor 1
[3] = biological target: Tyrosine-protein kinase Fyn (Homo sapiens, UniProt P06241); assay: Inhibitory activity against Fyn tyrosine kinase
[4] = biological target: Tyrosine-protein kinase Lck (Homo sapiens, UniProt P06239); assay: Inhibitory activity against Lck tyrosine kinase
[5] = biological target: Platelet-derived growth factor receptor beta (Homo sapiens, UniProt P09619); assay: Inhibitory activity against PDGFRbeta tyrosine kinase; method in brief: as §1
[6] = biological target: Vascular endothelial growth factor receptor 2 (Homo sapiens, UniProt P35968); assay: Inhibitory activity against Vascular endothelial growth factor receptor 2
Sequence of Vascular endothelial growth factor receptor 2 (P35968 whole entry): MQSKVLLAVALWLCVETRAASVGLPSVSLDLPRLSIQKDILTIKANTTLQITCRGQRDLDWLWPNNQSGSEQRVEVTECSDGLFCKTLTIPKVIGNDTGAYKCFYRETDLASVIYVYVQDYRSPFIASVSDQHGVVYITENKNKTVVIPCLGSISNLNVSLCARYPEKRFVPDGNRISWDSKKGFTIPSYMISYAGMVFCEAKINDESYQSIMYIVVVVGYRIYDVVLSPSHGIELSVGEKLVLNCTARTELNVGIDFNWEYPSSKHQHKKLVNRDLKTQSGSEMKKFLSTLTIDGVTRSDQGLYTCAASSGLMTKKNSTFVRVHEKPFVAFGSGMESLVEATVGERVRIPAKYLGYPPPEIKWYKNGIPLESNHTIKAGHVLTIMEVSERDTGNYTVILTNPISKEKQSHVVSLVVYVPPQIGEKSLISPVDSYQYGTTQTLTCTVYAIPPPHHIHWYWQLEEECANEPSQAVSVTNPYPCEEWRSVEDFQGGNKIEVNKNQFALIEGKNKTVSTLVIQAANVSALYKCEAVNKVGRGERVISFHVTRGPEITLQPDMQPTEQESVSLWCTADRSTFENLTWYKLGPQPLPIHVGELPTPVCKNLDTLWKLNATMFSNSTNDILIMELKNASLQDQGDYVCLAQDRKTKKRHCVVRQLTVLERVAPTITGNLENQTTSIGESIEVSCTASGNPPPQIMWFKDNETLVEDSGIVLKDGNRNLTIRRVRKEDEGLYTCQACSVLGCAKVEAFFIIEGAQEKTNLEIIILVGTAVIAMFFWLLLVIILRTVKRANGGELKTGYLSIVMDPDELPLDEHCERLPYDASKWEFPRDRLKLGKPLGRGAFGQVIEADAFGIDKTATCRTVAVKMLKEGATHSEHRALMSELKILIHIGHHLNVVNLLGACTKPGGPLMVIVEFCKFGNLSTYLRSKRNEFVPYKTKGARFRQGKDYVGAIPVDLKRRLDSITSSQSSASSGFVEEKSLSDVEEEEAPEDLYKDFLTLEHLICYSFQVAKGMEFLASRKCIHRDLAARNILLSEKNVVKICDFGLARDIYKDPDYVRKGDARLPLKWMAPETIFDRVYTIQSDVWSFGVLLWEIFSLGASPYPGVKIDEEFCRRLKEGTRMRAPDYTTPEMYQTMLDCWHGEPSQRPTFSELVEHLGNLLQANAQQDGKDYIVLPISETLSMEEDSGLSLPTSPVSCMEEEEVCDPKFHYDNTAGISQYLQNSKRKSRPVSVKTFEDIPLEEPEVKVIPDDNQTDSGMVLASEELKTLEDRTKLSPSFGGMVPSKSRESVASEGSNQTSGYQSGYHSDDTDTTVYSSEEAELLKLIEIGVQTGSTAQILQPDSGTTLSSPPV

Sequence of Proto-oncogene tyrosine-protein kinase Src (P12931 2-536 limits assumed): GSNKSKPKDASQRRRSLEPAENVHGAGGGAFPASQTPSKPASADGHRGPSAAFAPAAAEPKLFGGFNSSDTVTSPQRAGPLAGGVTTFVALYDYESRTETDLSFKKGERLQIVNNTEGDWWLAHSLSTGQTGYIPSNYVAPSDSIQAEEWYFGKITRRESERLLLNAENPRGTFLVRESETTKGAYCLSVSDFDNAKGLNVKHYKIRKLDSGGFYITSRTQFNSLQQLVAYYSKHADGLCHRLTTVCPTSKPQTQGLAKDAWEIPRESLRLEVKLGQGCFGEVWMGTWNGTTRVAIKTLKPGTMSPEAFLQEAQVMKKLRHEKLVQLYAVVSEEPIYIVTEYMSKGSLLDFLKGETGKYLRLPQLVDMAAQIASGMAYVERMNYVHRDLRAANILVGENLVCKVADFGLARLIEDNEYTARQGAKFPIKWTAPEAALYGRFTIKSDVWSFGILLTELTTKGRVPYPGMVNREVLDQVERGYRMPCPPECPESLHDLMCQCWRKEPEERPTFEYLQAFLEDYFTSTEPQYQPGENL
Sequence of Platelet-derived growth factor receptor beta (P09619 whole entry): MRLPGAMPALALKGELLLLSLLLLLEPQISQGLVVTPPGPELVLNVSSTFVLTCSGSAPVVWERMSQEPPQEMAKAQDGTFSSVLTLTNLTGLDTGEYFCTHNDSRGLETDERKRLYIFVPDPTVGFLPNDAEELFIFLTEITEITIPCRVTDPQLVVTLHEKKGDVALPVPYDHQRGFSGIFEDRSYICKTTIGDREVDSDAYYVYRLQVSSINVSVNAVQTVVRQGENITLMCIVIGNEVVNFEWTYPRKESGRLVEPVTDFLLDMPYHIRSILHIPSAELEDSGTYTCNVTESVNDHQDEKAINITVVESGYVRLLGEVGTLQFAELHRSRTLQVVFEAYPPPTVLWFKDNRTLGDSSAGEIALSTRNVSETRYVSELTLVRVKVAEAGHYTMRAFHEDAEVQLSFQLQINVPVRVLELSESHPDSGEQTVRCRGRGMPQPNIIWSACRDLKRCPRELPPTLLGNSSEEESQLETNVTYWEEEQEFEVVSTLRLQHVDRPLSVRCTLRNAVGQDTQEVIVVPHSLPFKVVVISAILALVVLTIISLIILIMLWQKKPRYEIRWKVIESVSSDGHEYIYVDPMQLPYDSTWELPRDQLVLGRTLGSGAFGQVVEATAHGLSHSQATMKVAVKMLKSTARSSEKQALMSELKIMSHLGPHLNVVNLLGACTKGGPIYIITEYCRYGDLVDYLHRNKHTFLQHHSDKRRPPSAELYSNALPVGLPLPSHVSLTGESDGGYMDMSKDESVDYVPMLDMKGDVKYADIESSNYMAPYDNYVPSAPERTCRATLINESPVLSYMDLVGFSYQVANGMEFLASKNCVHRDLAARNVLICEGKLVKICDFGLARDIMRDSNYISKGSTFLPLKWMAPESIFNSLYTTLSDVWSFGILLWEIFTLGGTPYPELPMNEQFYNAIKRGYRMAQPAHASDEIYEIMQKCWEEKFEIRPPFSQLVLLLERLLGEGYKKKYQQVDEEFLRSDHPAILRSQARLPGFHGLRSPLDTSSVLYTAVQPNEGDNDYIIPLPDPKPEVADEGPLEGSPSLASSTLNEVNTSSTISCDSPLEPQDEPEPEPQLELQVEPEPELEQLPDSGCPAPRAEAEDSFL
Sequence of Tyrosine-protein kinase Fyn (P06241 whole entry): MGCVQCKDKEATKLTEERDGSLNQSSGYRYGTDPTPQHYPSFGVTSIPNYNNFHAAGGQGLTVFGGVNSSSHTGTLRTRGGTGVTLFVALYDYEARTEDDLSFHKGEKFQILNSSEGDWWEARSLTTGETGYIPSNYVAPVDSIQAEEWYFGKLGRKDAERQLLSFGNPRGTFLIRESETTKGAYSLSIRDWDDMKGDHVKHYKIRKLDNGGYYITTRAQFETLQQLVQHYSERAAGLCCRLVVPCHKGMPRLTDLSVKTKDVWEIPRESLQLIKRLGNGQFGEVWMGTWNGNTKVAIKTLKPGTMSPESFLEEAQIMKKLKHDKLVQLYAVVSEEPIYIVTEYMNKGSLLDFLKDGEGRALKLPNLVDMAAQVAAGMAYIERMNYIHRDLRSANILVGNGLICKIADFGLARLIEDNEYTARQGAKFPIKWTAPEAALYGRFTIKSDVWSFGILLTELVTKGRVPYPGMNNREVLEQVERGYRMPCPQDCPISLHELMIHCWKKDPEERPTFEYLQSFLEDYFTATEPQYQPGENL
Sequence of Fibroblast growth factor receptor 1 (P11362 whole entry): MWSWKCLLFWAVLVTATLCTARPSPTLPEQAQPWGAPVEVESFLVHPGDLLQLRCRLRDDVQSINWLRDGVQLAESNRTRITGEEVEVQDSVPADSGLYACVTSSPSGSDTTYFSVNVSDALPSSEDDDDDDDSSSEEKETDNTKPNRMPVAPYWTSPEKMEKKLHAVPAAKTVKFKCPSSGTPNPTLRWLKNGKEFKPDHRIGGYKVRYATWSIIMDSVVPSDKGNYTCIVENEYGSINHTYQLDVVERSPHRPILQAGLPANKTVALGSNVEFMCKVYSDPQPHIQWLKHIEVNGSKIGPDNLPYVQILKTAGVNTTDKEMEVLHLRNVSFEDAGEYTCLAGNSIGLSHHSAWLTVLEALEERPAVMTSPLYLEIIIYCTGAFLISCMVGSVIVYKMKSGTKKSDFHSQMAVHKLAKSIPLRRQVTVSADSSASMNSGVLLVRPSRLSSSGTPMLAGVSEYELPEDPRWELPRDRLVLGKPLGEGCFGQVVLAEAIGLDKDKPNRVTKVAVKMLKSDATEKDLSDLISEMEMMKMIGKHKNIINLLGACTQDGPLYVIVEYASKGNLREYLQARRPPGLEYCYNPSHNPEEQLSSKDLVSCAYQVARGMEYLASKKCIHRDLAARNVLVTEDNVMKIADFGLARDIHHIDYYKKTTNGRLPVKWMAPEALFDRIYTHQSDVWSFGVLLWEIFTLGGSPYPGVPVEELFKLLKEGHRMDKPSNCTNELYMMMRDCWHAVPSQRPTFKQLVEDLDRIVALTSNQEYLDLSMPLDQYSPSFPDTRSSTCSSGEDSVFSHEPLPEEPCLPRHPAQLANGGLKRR
Sequence of Tyrosine-protein kinase Lck (P06239 whole entry): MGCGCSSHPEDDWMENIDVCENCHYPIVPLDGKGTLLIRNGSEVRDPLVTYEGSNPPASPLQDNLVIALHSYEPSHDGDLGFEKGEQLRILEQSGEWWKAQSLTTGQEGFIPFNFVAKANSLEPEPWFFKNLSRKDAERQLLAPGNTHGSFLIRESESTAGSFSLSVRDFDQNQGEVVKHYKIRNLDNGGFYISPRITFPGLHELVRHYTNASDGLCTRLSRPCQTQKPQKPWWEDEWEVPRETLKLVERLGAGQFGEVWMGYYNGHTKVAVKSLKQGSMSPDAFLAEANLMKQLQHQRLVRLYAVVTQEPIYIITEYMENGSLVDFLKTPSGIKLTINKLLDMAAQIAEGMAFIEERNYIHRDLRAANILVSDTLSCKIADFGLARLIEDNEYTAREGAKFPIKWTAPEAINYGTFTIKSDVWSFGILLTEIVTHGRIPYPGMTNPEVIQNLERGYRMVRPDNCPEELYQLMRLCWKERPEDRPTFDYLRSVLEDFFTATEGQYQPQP

| SMILES | IC50 [1] | IC50 [2] | IC50 [3] | IC50 [4] | IC50 [5] | IC50 [6] |
| --- | --- | --- | --- | --- | --- | --- |
| CNS(=O)(=O)c1ccc2c(c1)/C(=C/c1[nH]c3c(c1CCC(=O)N1CCN(C)CC1)CCCC3)C(=O)N2 | 300 nM | – | – | – | – | – |
| CCOC(=O)CN1CCN(CCCc2c(/C=C3\C(=O)Nc4ccc(S(=O)(=O)NC)cc43)[nH]c3c2CCCC3)CC1 | 70 nM | 80 nM | 500 nM | 600 nM | > 20000 nM | 500 nM |
| CNS(=O)(=O)c1ccc2c(c1)/C(=C/c1[nH]c3c(c1CCCN1CCN(C(=O)CO)CC1)CCCC3)C(=O)N2 | 400 nM | – | – | – | – | – |
| CN(C)CCCc1c(/C=C2\C(=O)Nc3ccc(C(=O)O)cc32)[nH]c2c1CCCC2 | 700 nM | – | – | – | – | – |
| CN(C)CCCc1c(/C=C2\C(=O)Nc3ccc(-c4ccccc4)cc32)[nH]c2c1CCCC2 | 2300 nM | – | – | – | – | – |
| CNS(=O)(=O)c1ccc2c(c1)/C(=C/c1[nH]c3c(c1CCCN1CCN(CC(=O)O)CC1)CCCC3)C(=O)N2 | 20 nM | 200 nM | 400 nM | 100 nM | 8000 nM | 400 nM |
| CNS(=O)(=O)c1ccc2c(c1)/C(=C/c1[nH]c3c(c1CCCN1CCN(C(C)=O)CC1)CCCC3)C(=O)N2 | 300 nM | – | – | – | – | – |
| CCS(=O)(=O)Cc1ccc2c(c1)/C(=C/c1[nH]c3c(c1CCCN(C)C)CCCC3)C(=O)N2 | 10000 nM | – | – | – | – | – |
| COc1ccc2c(c1)/C(=C/c1[nH]c3c(c1CCCN(C)C)CCCC3)C(=O)N2 | 1000 nM | – | – | – | – | – |
| CNS(=O)(=O)c1ccc2c(c1)/C(=C/c1[nH]c3c(c1CCCN1CCN(C)CC1)CCCC3)C(=O)N2 | 70 nM | 1200 nM | 800 nM | 700 nM | 10000 nM | 300 nM |
| CCS(=O)(=O)c1ccc2c(c1)/C(=C/c1[nH]c3c(c1CCC(=O)O)CCCC3)C(=O)N2 | 400 nM | – | – | – | – | – |
| CCC(=O)N1CCN(CCCc2c(/C=C3\C(=O)Nc4ccc(S(=O)(=O)CC)cc43)[nH]c3c2CCCC3)CC1 | 800 nM | – | – | – | – | – |
| CCS(=O)(=O)c1ccc2c(c1)/C(=C/c1[nH]c3c(c1CCC(=O)N1CCN(C)CC1)CCCC3)C(=O)N2 | 500 nM | – | – | – | – | – |
| CNS(=O)(=O)c1ccc2c(c1)/C(=C/c1[nH]c3c(c1CCCN1CCOCC1)CCCC3)C(=O)N2 | 60 nM | 1700 nM | – | – | 18000 nM | 2300 nM |
| CCS(=O)(=O)c1ccc2c(c1)/C(=C/c1[nH]c3c(c1CCCN1CCC(O)CC1)CCCC3)C(=O)N2 | 70 nM | – | 600 nM | 700 nM | 2300 nM | – |
| CC(C)NS(=O)(=O)c1ccc2c(c1)/C(=C/c1[nH]c3c(c1CCCN(C)C)CCCC3)C(=O)N2 | 230 nM | – | – | – | – | – |
| CNS(=O)(=O)c1ccc2c(c1)/C(=C/c1[nH]c3ccccc3c1CCCN(C)C)C(=O)N2 | 200 nM | – | – | – | – | – |
| CN(C)CCCc1c(/C=C2\C(=O)Nc3ccc(S(=O)(=O)N(C)C)cc32)[nH]c2c1CCCC2 | 2600 nM | – | – | – | – | – |
| CCS(=O)(=O)c1ccc2c(c1)/C(=C/c1[nH]c3c(c1CCCN1CCN(CC(=O)O)CC1)CCCC3)C(=O)N2 | 70 nM | 400 nM | 400 nM | 400 nM | 13000 nM | 800 nM |
| CNS(=O)(=O)c1ccc2c(c1)/C(=C/c1[nH]c3c(c1CN1CCOCC1)CCCC3)C(=O)N2 | 10 nM | 200 nM | 400 nM | 80 nM | – | 60 nM |
| CCS(=O)(=O)c1ccc2c(c1)/C(=C/c1[nH]c3c(c1CCC(N)=O)CCCC3)C(=O)N2 | 40 nM | 80 nM | 200 nM | – | 5100 nM | 300 nM |
| CN(C)CCCc1c(/C=C2\C(=O)Nc3ccc(F)cc32)[nH]c2c1CCCC2 | 500 nM | – | – | – | – | – |
| CC(C)S(=O)(=O)c1ccc2c(c1)/C(=C/c1[nH]c3c(c1CCCN(C)C)CCCC3)C(=O)N2 | 230 nM | – | – | – | – | – |

| SMILES | IC50 [1] | IC50 [2] | IC50 [3] | IC50 [4] | IC50 [5] | IC50 [6] |
| --- | --- | --- | --- | --- | --- | --- |
| CN(C)CCCc1c(/C=C2\C(=O)Nc3ccc(S(=O)(=O)NCc4ccc(F)cc4)cc32)[nH]c2c1CCCC2 | 1200 nM | – | – | – | – | – |
| CNS(=O)(=O)c1ccc2c(c1)/C(=C/c1cc3c([nH]1)CCCC3)C(=O)N2 | 2100 nM | – | – | – | – | – |
| CN(C)CCCc1c(/C=C2\C(=O)Nc3ccccc32)[nH]c2c1CCCC2 | 3300 nM | – | – | – | – | – |
| CNS(=O)(=O)c1ccc2c(c1)/C(=C/c1[nH]c3c(c1CCCN(C)C)CCCC3)C(=O)N2 | 100 nM | 700 nM | 60 nM | 1600 nM | 3300 nM | 1100 nM |
| CCS(=O)(=O)c1ccc2c(c1)/C(=C/c1[nH]c3c(c1CCCN1CCN(C)CC1)CCCC3)C(=O)N2 | 210 nM | – | 1200 nM | 600 nM | 11000 nM | 2600 nM |
| CN(C)CCCc1c(/C=C2\C(=O)Nc3ccc(S(=O)(=O)NCCO)cc32)[nH]c2c1CCCC2 | 240 nM | – | – | – | – | – |
| CNS(=O)(=O)c1ccc2c(c1)/C(=C/c1[nH]c3c(c1CCCN1CCNCC1)CCCC3)C(=O)N2 | 200 nM | – | – | – | – | – |
| CNS(=O)(=O)c1ccc2c(c1)/C(=C/c1[nH]c3c(c1CCCN1CCC(O)CC1)CCCC3)C(=O)N2 | 50 nM | 3400 nM | 200 nM | 300 nM | 4700 nM | 7100 nM |
| CCS(=O)(=O)c1ccc2c(c1)/C(=C/c1[nH]c3c(c1CN1CCOCC1)CCCC3)C(=O)N2 | 70 nM | 400 nM | 1400 nM | 800 nM | – | 100 nM |
| CNS(=O)(=O)c1ccc2c(c1)/C(=C/c1[nH]c3c(c1CCCN1CCN(CCO)CC1)CCCC3)C(=O)N2 | 30 nM | 600 nM | 100 nM | 400 nM | 5600 nM | 400 nM |
| CN(C)CCCc1c(/C=C2\C(=O)Nc3ccc(S(N)(=O)=O)cc32)[nH]c2c1CCCC2 | 600 nM | – | – | – | – | – |
| CCS(=O)(=O)c1ccc2c(c1)/C(=C/c1[nH]c3c(c1CCCN1CCN(C(=O)CO)CC1)CCCC3)C(=O)N2 | 220 nM | – | – | – | – | – |
| CN(C)CCCc1c(/C=C2\C(=O)Nc3ccc(S(=O)(=O)Nc4ccccc4Cl)cc32)[nH]c2c1CCCC2 | 300 nM | – | – | – | – | – |
| CNS(=O)(=O)c1ccc2c(c1)/C(=C/c1[nH]c3c(c1CCC(N)=O)CCCC3)C(=O)N2 | 30 nM | 70 nM | 50 nM | 100 nM | 6600 nM | 500 nM |
| CNS(=O)(=O)c1ccc2c(c1)/C(=C/c1[nH]c(C)c(C)c1CCCN(C)C)C(=O)N2 | 1000 nM | – | – | – | – | – |
| CCS(=O)(=O)c1ccc2c(c1)/C(=C/c1[nH]c3c(c1CCCN1CCN(CCO)CC1)CCCC3)C(=O)N2 | 70 nM | 1100 nM | 400 nM | 500 nM | 9000 nM | 400 nM |
| CCOC(=O)N1CCN(CCCc2c(/C=C3\C(=O)Nc4ccc(S(=O)(=O)NC)cc43)[nH]c3c2CCCC3)CC1 | 300 nM | – | – | – | – | – |
| CCS(=O)(=O)c1ccc2c(c1)/C(=C/c1[nH]c3c(c1CCCN1CCOCC1)CCCC3)C(=O)N2 | 150 nM | – | – | – | – | – |
| CCS(=O)(=O)c1ccc2c(c1)/C(=C/c1cc3c([nH]1)CCCC3)C(=O)N2 | 700 nM | – | – | – | – | – |
| CCS(=O)(=O)c1ccc2c(c1)/C(=C/c1[nH]c3c(c1CCCN(C)C)CCCC3)C(=O)N2 | 60 nM | 400 nM | 300 nM | 200 nM | 2500 nM | 2700 nM |
| CN(C)CCCc1c(/C=C2\C(=O)Nc3ccc(S(C)(=O)=O)cc32)[nH]c2c1CCCC2 | 300 nM | – | – | – | – | – |
| CCS(=O)(=O)c1ccc2c(c1)/C(=C/c1[nH]c3c(c1CCCN1CCN(C(C)=O)CC1)CCCC3)C(=O)N2 | 400 nM | – | – | – | – | – |
